Experiment [1] has as its target T1, Endothelin receptor type B (Homo sapiens, UniProt P24530).
T1 sequence (P24530 whole entry): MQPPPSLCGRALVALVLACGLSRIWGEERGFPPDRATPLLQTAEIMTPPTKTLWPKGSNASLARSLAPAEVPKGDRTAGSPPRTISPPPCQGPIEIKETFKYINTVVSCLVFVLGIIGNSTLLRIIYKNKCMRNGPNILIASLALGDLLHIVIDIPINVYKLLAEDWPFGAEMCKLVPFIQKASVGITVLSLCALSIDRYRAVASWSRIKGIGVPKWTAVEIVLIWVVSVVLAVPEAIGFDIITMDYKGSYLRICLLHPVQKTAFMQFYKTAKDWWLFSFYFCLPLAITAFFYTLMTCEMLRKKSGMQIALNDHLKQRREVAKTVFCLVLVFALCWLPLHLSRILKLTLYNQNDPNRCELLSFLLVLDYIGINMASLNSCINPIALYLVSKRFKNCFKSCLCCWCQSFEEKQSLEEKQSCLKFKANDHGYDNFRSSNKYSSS
Nature of the experiment: Binding affinity against human cloned Endothelin B receptor expressed in CHO-K1 cells. The format is cell-based. In short, it runs like this: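 Radioligand binding to cloned human ETA (Ltk⁻ cells) and ETB (CHO-K1 cells) receptors. […] Selectivity expressed as ETB IC50/ETA IC50.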

Another experiment has as its target T2, Endothelin-1 receptor (Homo sapiens, UniProt P25101).
T2 sequence (P25101 whole entry): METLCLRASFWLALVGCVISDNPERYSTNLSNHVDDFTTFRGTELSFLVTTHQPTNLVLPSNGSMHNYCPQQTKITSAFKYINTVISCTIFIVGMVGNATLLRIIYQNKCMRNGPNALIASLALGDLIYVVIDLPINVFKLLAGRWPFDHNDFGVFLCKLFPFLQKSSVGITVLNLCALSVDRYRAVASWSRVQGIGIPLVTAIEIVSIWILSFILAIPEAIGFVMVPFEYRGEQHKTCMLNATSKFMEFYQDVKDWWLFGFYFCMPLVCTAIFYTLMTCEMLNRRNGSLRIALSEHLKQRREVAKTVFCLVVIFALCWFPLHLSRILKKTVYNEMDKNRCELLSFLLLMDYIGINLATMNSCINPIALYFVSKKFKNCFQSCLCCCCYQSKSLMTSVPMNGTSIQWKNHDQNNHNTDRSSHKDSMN
Kind of experiment: Binding affinity against human cloned endothelin A receptor expressed in LTK-cells. The format is cell-based. In short, it runs like this: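 Radioligand binding to cloned human ETA (Ltk⁻ cells) and ETB (CHO-K1 cells) receptors. Selectivity expressed as ETB IC50/ETA IC50.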

Regarding `COc1ccc(C2(O)OC(=O)C(c3ccc4c(c3)OCO4)=C2Cc2cccc(C(F)(F)F)c2)cc1` (configuration not stated), the results for the IC50 (in experiment [1]; on Endothelin-1 receptor) were above 2500 nM and 43 nM, respectively.
Consider `COc1ccc(C2(O)OC(=O)C(c3ccc4c(c3)OCO4)=C2Cc2cccc(OC)c2OC)cc1` (configuration not stated), for which the IC50 (in general, the point on the concentration scale where inhibition reaches its midpoint) on Endothelin-1 receptor stood at 11 nM.
Regarding `COc1ccc(C2OC(=O)C(c3ccc4c(c3)OCO4)=C2Cc2cc(OC)c(OC)c(OC)c2)cc1` (configuration not stated), the IC50 in experiment [1] is above 25000 nM.
Regarding `COc1ccccc1C1(O)OC(=O)C(c2ccc3c(c2)OCO3)=C1Cc1ccccc1` (configuration not stated), the results for the IC50 (in experiment [1]; at Endothelin-1 receptor) were above 2500 nM and 480 nM, respectively.
The corresponding values for `COc1ccc(C2(OC)OC(=O)C(c3ccc4c(c3)OCO4)=C2Cc2cc(OC)c(OC)c(OC)c2)cc1` (configuration not stated) are above 2500 nM and 600 nM.
Take `COc1ccc(CC2=C(c3ccc(OC)cc3)C(=O)OC2(O)c2ccc(OC)cc2)cc1` (configuration not stated): the concentration for half-maximal inhibition (IC50) in experiment [1] turned out to be 9000 nM.
In the case of `COc1ccc(C2(O)OC(=O)C(c3ccc4c(c3)OCO4)=C2Cc2cccc3c2CCc2ccccc2C3=O)cc1` (configuration not stated), the IC50 in experiment [1] is 10000 nM; at Endothelin-1 receptor, 16000 nM.
As for `COc1ccc(C2(O)OC(=O)C(c3cc(OC)c4c(c3)OCO4)=C2Cc2cc(OC)c(OC)c(OC)c2)cc1C` (configuration not stated), the IC50 in experiment [1] worked out at 180 nM.
Regarding `CCc1ccc(C2(O)OC(=O)C(c3ccc4c(c3)OCO4)=C2Cc2ccccc2)cc1` (configuration not stated), the values for the IC50 (in experiment [1]; at Endothelin-1 receptor) were above 2500 nM and 630 nM, respectively.
The like results for `COc1ccc(C2OC(=O)C(c3ccc4c(c3)OCO4)=C2Cc2ccccc2)cc1` (configuration not stated) were, in that order, above 2500 nM and 700 nM.
The corresponding values for `COc1ccc(C2(O)OC(=O)C(c3ccc4c(c3)OCO4)=C2Cc2ccc(S(C)(=O)=O)cc2)cc1` (configuration not stated) are 3000 nM and 4 nM.
For `COc1ccc(C2(O)OC(=O)C(c3ccc4c(c3)OCO4)=C2Cc2cccc([N+](=O)[O-])c2)cc1` (configuration not stated), the IC50 in experiment [1] was above 25000 nM; on Endothelin-1 receptor, 70 nM.
In turn, `COc1ccc(C2(O)OC(=O)C(c3ccc(OC)c(OC)c3)=C2Cc2ccccc2)cc1` (configuration not stated) returned an IC50 at Endothelin-1 receptor of 70 nM.
As to `COc1ccc(C2(O)OC(=O)C(c3ccc4c(c3)OCO4)=C2Cc2ccc(O)cc2)cc1` (configuration not stated), the figures for the IC50 (in experiment [1]; on Endothelin-1 receptor) were above 250 nM and 8 nM, respectively.
The corresponding values for `COc1ccc(C2(O)OC(=O)C(c3cc(OC)c4c(c3)OCO4)=C2Cc2ccccc2)cc1` (configuration not stated) are 640 nM and 6.7 nM.
The like results for `COc1ccc(C2(O)OC(=O)C(c3ccc4c(c3)OCO4)=C2Cc2ccc3c(c2)OCCO3)cc1` (configuration not stated) were, in that order, 1600 nM and 7.5 nM.
Compound `COc1ccc(C2(O)OC(=O)C(c3ccc4c(c3)OCO4)=C2Cc2cc(OC)ccc2OC)cc1` (configuration not stated) returned an IC50 on Endothelin-1 receptor of 2.1 nM.
Regarding `COc1ccc(C2(O)OC(=O)C(c3ccc4c(c3)OCO4)=C2Cc2ccc3ccccc3c2)cc1` (configuration not stated), the IC50 is above 2500 nM in experiment [1] and 14 nM at Endothelin-1 receptor.
The like results for `COc1ccc(C2(OC)OC(=O)C(c3ccc4c(c3)OCO4)=C2Cc2ccccc2)cc1` (configuration not stated) were, in that order, above 25000 nM and 300 nM.
The like results for `COc1ccc(C2(O)OC(=O)C(c3cccc(OC)c3)=C2Cc2ccccc2)cc1` (configuration not stated) were, in that order, 12000 nM and 90 nM.
`COc1ccc(C2(O)OC(=O)C(c3ccc4c(c3)OCO4)=C2Cc2ccc(OC)c(OC)c2)cc1` (configuration not stated) returned an IC50 on Endothelin-1 receptor of 1.4 nM.
The same measure, in the same setting: the figure for `O=C1OC(O)(c2ccc3c(c2)OCO3)C(Cc2ccccc2)=C1c1ccc2c(c1)OCO2` (configuration not stated) is 19 nM.
With `COc1ccc(C2(O)OC(=O)C(c3cc(OC)cc(OC)c3)=C2Cc2ccccc2)cc1` (configuration not stated), the IC50 in experiment [1] was determined as 5200 nM; at Endothelin-1 receptor, 46 nM.
For the compound `COc1cc(C2(O)OC(=O)C(c3ccc4c(c3)OCO4)=C2Cc2ccccc2)cc(OC)c1OC` (configuration not stated), the IC50 in experiment [1] worked out at 4500 nM; on Endothelin-1 receptor, 25 nM.
With `COC(=O)c1ccc(CC2=C(c3ccc4c(c3)OCO4)C(=O)OC2(O)c2ccc(OC)cc2)cc1` (configuration not stated), on Endothelin-1 receptor, the IC50 worked out at 11 nM.
Regarding `COc1ccc(C2(O)OC(=O)C(c3ccc4c(c3)OCO4)=C2Cc2nccc3ccccc23)cc1` (configuration not stated), the IC50 in experiment [1] is 3200 nM; on Endothelin-1 receptor, 10 nM.
Consider `COc1ccc(C2(O)OC(=O)C(c3ccc4c(c3)OCO4)=C2Cc2ccccc2)cc1C` (configuration not stated), for which the IC50 at Endothelin-1 receptor was 12 nM.
Compound `COc1ccc(CC2=C(c3ccc(C)cc3)C(=O)OC2(O)c2ccc(OC)cc2)cc1` (configuration not stated) registered an IC50 in experiment [1] above 2500 nM.
`CSc1ccc(C2(O)OC(=O)C(c3ccc4c(c3)OCO4)=C2Cc2ccccc2)cc1` (configuration not stated): the IC50 in experiment [1] is above 2500 nM; on Endothelin-1 receptor, 170 nM.
Take `COc1ccc(C2(O)OC(=O)C(c3ccc4c(c3)OCO4)=C2CC2CCCCCC2)cc1` (configuration not stated): the IC50 on Endothelin-1 receptor was 35 nM.
As to `COc1ccc(C2(O)OC(=O)C(c3ccc4c(c3)OCO4)=C2Cc2cccnc2)cc1` (configuration not stated), the figures for the IC50 (in experiment [1]; on Endothelin-1 receptor) were above 2500 nM and 40 nM, respectively.
`COc1ccc(C2(O)OC(=O)C(c3ccc(OC)cc3OC)=C2Cc2ccccc2)cc1` (configuration not stated) showed an IC50 on Endothelin-1 receptor of 300 nM.
Regarding `COc1ccc(C2(O)OC(=O)C(c3ccc4c(c3)OCO4)=C2Cc2ccccc2)c(OC)c1` (configuration not stated), the results for the IC50 (in experiment [1]; on Endothelin-1 receptor) were above 2500 nM and 13 nM, respectively.
As to `COc1ccc(C2(O)OC(=O)C(c3ccc4c(c3)OCO4)=C2Cc2ccc(Cl)c(Cl)c2)cc1` (configuration not stated), the 50% inhibitory concentration (IC50) is above 2500 nM in experiment [1] and 150 nM on Endothelin-1 receptor.
Take `COc1ccc(C2(O)OC(=O)C(c3ccc4c(c3)OCO4)=C2Cc2ccc(NC(C)=O)cc2)cc1` (configuration not stated): the IC50 at Endothelin-1 receptor came out at 1.2 nM.
On the same count and under the same terms, under `O=C1OC(O)(c2ccc(OCc3ccccc3)cc2)C(Cc2ccccc2)=C1c1ccc2c(c1)OCO2` (configuration not stated) stands 950 nM.
In the case of `COc1ccc(C2(O)OC(=O)C(c3cc(OC)c4c(c3)OCO4)=C2Cc2ccccc2)cc1C` (configuration not stated), the IC50 in experiment [1] amounted to 1410 nM; on Endothelin-1 receptor it was 8.2 nM.
The like results for `COc1ccc(C2(O)OC(=O)C(c3ccc4c(c3)OCO4)=C2Cc2ccc([N+](=O)[O-])cc2)cc1` (configuration not stated) were, in that order, 17000 nM and 800 nM.
The like results for `COc1ccc(C2(O)OC(=O)C(c3cc(OC)ccc3OC)=C2Cc2ccccc2)cc1` (configuration not stated) were, in that order, above 2500 nM and 240 nM.
Compound `COc1ccc(C2(O)OC(=O)C(c3ccc4c(c3)OCO4)=C2Cc2cc(OC)cc(OC)c2)cc1` (configuration not stated) displayed an IC50 on Endothelin-1 receptor of 1.7 nM.
Take `CC(C)Oc1ccc(C2(O)OC(=O)C(c3ccc4c(c3)OCO4)=C2Cc2ccccc2)cc1` (configuration not stated): the IC50 in experiment [1] was 11000 nM; on Endothelin-1 receptor, 1150 nM.
Take `COc1ccc(C2(O)OC(=O)C(c3ccc4c(c3)OCO4)=C2Cc2ccc(SC)cc2)cc1` (configuration not stated): the IC50 in experiment [1] is above 2500 nM; at Endothelin-1 receptor, 3.9 nM.
The corresponding values for `COc1ccc(C2(O)OC(=O)C(c3ccc4c(c3)OCO4)=C2CC2CCCC2)cc1` (configuration not stated) are 630 nM and 10 nM.
Compound `COc1ccc(C2(O)OC(=O)C(c3ccc4c(c3)OCO4)=C2Cc2ccc3c(c2)OCO3)cc1` (configuration not stated) yielded a half-maximal inhibitory concentration (IC50) at Endothelin-1 receptor of 16 nM.
Still for that read-out and setting: the figure for `CCC1=C(c2ccc3c(c2)OCO3)C(=O)OC1(O)c1ccc(OC)cc1` (configuration not stated) is 320 nM; for `COC(=O)c1cccc(CC2=C(c3ccc4c(c3)OCO4)C(=O)OC2(O)c2ccc(OC)cc2)c1` (configuration not stated) it is 8.5 nM.
Take `COc1ccc(C2(O)OC(=O)C(c3ccc4c(c3)OCO4)=C2Cc2ccc(OC)c(C)c2)cc1` (configuration not stated): the IC50 in experiment [1] was 1140 nM.
Still for that read-out and setting: the figure for `COc1ccc(C2(O)OC(=O)C(c3ccc4c(c3)OCO4)=C2Cc2ccc(C)cc2)cc1` (configuration not stated) is above 2500 nM.
In turn, `COc1ccc(C2(O)OC(=O)C(c3ccc4c(c3)OCO4)=C2Cc2cc(OC)c(OC)cc2OC)cc1` (configuration not stated) displayed an IC50 at Endothelin-1 receptor of 1.8 nM.
The same measure, in the same setting: under `COc1ccc(C2(O)OC(=O)C(c3ccc4c(c3)OCO4)=C2Cc2ccc(-c3ccccc3)cc2)cc1` (configuration not stated) stands 200 nM.

The values above are taken from ChEMBL document CHEMBL1129982, “Structure-activity relationships in a series of orally active gamma-hydroxy butenolide endothelin antagonists” (J Med Chem, 1997).
